SMILES strings stand for the structures. Some results are limits rather than exact numbers.

Common to all, as to format: functional, organism-based
The subject of assay [1] is Crithidia fasciculata. The experiment in a line: The compound was tested for 50% growth inhibition against Crithidia fasciculata. Conditions: read-out: I50; call rule not given here. Put shortly: (§1)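 Cultures were set up in 50 mL growth medium with the analogue added and inoculated with about 1 × 10⁷ C. fasciculata. Duplicate flasks were run at each of 3–6 concentrations, with duplicate controls. Flasks were shaken at 25 °C, and growth was followed as absorbance change at 535 nm against uninoculated medium (1.0 = 7 × 10⁷ organisms/mL). Runs ended when controls reached 6 × 10⁷ to 9 × 10⁷ organisms/mL.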

Assay [2] deals with Crithidia fasciculata. Briefly: Inhibition of dihydrosterculate synthesis in Crithidia fasciculata; No inhibition. A digest of the protocol:
(§2)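 C. fasciculata (about 1 × 10⁷ organisms) was inoculated into 50 mL growth medium containing the analogue, using duplicate flasks at 3–6 concentrations plus duplicate untreated controls. Cultures were shaken at 25 °C until controls reached 6 × 10⁷ to 9 × 10⁷ organisms/mL. Harvested cells gave free fatty acids, which were converted to methyl esters. Dihydrosterculate was measured as % of total fatty acids by capillary GC-FID on BP1 and Supelcowax 10 columns.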

Assay [3] relates to Crithidia fasciculata. The experiment in a line: Inhibition of dihydrosterculate synthesis in Crithidia fasciculata. The following applies: read-out: I50. A digest of the protocol:
as §2

Assay [4] concerns Crithidia fasciculata. The experiment in a line: The compound was tested for 50% growth inhibition against Crithidia fasciculata; No inhibition. A digest of the protocol:
as §1

For the molecule `CCCCCCCC[S+]([O-])CCCCCCCCC(=O)O` (centres undefined), the IC50 in the assay on Crithidia fasciculata [1] is over 100 µM. Also, in the assay with Crithidia fasciculata [2], the I50 result is given as “Not Active”. Turning to `CCCCCCCCCSCCCCCCCC(=O)NCC(O)CO` (centres undefined), the IC50 was over 100 µM in the assay on Crithidia fasciculata [1] and 8 µM in the assay with Crithidia fasciculata [3]. The like results for `CCCCCCCCSCCCCCCCCC(=O)NCC(O)CO` (centres undefined) were, in that order, 17 µM and 12 µM. The like results for `CCCCCCCSCCCCCCCCCC(=O)O` were, in that order, 3 µM and 3 µM.

On to `CCCCCCCCCCCCCCCCCC(=O)NCC(O)CO` (centres undefined), for which the I50 result in the assay on Crithidia fasciculata [4] and in the assay with Crithidia fasciculata [2] was “Not Active” each time. As to `CCCCCCCCSCCCCCCCCC(=O)O`, the IC50 with Crithidia fasciculata [1] worked out at 10 µM; in the assay with Crithidia fasciculata [3] it was 4 µM. For `CCCCCCCCCCCCCCCCCC(=O)O` [STEARIC ACID], in the assay with Crithidia fasciculata [2], the I50 entry is “Not Active”. For `CCCCCCCCCSCCCCCCCC(=O)O`, the IC50 with Crithidia fasciculata [1] is over 100 µM; with Crithidia fasciculata [3] it was 0.9 µM.

Regarding `CCCCCCCCC[S+]([O-])CCCCCCCC(=O)O` (centres undefined), the IC50 in the assay with Crithidia fasciculata [1] is over 100 µM. Moreover, in the assay with Crithidia fasciculata [2], the I50 result is recorded as “Not Active”.

For the molecule `CCCCCCCCCCSCCCCCCC(=O)O`, the IC50 with Crithidia fasciculata [1] was found to be 0.8 µM; in the assay on Crithidia fasciculata [3] it was 0.4 µM.

Source of the values: ChEMBL document CHEMBL1124227, “Effects of sulfur-containing analogues of stearic acid on growth and fatty acid biosynthesis in the protozoan Crithidia fasciculata” (J Med Chem, 1988).
